The values below come from ChEMBL document CHEMBL1629528 (J Med Chem, 2010).

The source made the active and inactive calls. The rule behind the calls is not given here.

For test [1], the target named is T1, 5-hydroxytryptamine receptor 1A (Homo sapiens, UniProt P08908).
T1 sequence (P08908 whole entry): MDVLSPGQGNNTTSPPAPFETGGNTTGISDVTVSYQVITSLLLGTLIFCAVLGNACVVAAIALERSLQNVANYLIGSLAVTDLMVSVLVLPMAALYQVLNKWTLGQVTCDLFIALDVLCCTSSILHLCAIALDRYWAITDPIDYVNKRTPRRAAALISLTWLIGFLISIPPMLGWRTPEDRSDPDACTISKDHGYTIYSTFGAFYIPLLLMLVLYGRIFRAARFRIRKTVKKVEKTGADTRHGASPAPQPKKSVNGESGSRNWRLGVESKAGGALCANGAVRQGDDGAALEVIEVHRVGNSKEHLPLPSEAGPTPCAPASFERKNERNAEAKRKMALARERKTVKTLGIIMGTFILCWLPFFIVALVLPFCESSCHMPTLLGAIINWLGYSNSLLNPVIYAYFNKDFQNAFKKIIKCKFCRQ
The test is described as follows: Displacement of [3H]WAY100635 from human recombinant 5-HT1A receptor expressed in CHO cells. In kind it is cell-based.

The target of test [2] is T2, 5-hydroxytryptamine receptor 1B (Homo sapiens, UniProt P28222). Briefly: Displacement of [3H]5-HT from human recombinant 5-HT1B receptor expressed in CHO cells. In kind it is cell-based.
T2 sequence (P28222 whole entry): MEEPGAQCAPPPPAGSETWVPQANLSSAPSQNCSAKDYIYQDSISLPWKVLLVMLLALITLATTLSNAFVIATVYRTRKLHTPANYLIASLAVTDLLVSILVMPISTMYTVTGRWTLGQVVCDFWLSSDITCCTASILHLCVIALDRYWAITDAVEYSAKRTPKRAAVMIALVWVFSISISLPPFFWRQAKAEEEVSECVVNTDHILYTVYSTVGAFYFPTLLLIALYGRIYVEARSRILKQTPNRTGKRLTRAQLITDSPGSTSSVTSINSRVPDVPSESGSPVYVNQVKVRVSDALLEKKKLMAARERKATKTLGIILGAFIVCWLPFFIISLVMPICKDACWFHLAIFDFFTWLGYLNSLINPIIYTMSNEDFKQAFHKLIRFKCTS
The target in test [3] is T3, 5-hydroxytryptamine receptor 1D (Homo sapiens, UniProt P28221). The test is described as follows: Displacement of [3H]5-HT from human recombinant 5-HT1D receptor expressed in CHO cells. In kind it is cell-based.
T3 sequence (P28221 whole entry): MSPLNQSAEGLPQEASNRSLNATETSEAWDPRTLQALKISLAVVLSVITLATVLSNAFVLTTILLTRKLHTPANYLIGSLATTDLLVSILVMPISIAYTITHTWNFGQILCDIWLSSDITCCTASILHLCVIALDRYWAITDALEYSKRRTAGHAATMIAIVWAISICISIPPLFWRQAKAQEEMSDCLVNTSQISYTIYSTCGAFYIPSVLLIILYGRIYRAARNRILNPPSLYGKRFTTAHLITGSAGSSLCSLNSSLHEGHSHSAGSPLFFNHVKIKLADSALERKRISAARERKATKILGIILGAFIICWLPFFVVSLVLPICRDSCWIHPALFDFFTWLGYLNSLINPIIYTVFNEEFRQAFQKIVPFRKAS
Test [4] concerns the target Sodium-dependent serotonin transporter (Rattus norvegicus, UniProt P31652). Briefly: Inhibition of [3H]5-HT uptake at SERT in rat cortical synaptosomes. In kind it is subcellular, Brain.
Test [5] has as its target T3, 5-hydroxytryptamine receptor 1D. The test is described as follows: Intrinsic activity at human recombinant 5-HT1D receptor expressed in CHO cells by [S35]GTPgammaS binding assay relative to 5-HT. In kind it is functional, cell-based. Put shortly:
(§1)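 [35S]-GTPγS binding in membranes from 10^6 cells (HEK293 for 5-HT1A; CHO for 5-HT1B, 5-HT1D), preincubated 30 min at 30 °C with compound in 20 mM HEPES pH 7.4, 3 mM MgCl2, 100 mM NaCl, 10 μM GDP, 0.2 mM ascorbate. 100 pM [35S]-GTPγS added, 30 min more at 30 °C; nonspecific with 20 μM GTPγS; filtration and scintillation counting.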

The target in test [6] is T4, 5-hydroxytryptamine receptor 1A (Homo sapiens) (UniProt P08908).
T4 sequence (whole entry): T1 sequence (P08908 whole entry)
Briefly: Inverse agonist activity at human recombinant 5-HT1A receptor expressed in HEK293 cells by [S35]GTPgammaS binding assay. In kind it is functional, cell-based. In a few lines:
as §1

Test [7] has as its target T2, 5-hydroxytryptamine receptor 1B. Briefly: Inverse agonist activity at human recombinant 5-HT1B receptor expressed in CHO cells by [S35]GTPgammaS binding assay. In kind it is functional, cell-based. In a few lines: as §1
The target in test [8] is T4, 5-hydroxytryptamine receptor 1A (Homo sapiens). Briefly: Intrinsic activity at human recombinant 5-HT1A receptor expressed in HEK293 cells by [S35]GTPgammaS binding assay relative to 5-HT. In kind it is functional, cell-based. In a few lines:
as §1

A further test relates to Rattus norvegicus. Briefly: Inhibition of 8-OH-DPAT-induced hyperlocomotory activity in Sprague-Dawley rat administered orally 60 mins before 8-OH-DPATchallenge. In kind it is functional. In a few lines:
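Male Sprague-Dawley rats (250–350 g) dosed orally (5 mL/kg) at 0.03, 0.1 or 0.3 mg/kg or vehicle, 60 min before sc 8-OH-DPAT 0.2 mg/kg (2 mL/kg). Total distance travelled recorded by infrared sensors over 30 min immediately after; 8–9 rats per group.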

The target of test [9] is T2, 5-hydroxytryptamine receptor 1B. Briefly: Intrinsic activity at human recombinant 5-HT1B receptor expressed in CHO cells by [S35]GTPgammaS binding assay relative to 5-HT. In kind it is functional, cell-based. In a few lines: as §1
In test [10] the target is 5-hydroxytryptamine receptor 2A (Homo sapiens, UniProt P28223). The test is described as follows: Binding affinity to human recombinant 5-HT2A receptor by radioligand displacement assay.
Sequence of 5-hydroxytryptamine receptor 2A (P28223 whole entry): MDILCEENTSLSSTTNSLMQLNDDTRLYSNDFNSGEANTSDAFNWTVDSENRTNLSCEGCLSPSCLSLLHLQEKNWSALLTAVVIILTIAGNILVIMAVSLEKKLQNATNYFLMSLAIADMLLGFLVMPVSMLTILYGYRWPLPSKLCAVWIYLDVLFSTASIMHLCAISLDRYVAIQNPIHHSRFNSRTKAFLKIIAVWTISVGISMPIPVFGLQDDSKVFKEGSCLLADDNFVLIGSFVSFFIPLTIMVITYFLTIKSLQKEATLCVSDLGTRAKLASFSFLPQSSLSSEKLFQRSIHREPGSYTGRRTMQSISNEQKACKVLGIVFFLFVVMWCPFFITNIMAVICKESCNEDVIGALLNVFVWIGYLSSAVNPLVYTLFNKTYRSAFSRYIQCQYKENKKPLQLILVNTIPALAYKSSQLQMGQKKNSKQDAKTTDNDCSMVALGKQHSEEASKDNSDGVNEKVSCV
Test [11] has as its target 5-hydroxytryptamine receptor 2B (Homo sapiens, UniProt P41595). Briefly: Binding affinity to human recombinant 5-HT2B receptor by radioligand displacement assay.
Test [12] concerns the target T5, 5-hydroxytryptamine receptor 2C (Homo sapiens, UniProt P28335).
T5 sequence (P28335 whole entry): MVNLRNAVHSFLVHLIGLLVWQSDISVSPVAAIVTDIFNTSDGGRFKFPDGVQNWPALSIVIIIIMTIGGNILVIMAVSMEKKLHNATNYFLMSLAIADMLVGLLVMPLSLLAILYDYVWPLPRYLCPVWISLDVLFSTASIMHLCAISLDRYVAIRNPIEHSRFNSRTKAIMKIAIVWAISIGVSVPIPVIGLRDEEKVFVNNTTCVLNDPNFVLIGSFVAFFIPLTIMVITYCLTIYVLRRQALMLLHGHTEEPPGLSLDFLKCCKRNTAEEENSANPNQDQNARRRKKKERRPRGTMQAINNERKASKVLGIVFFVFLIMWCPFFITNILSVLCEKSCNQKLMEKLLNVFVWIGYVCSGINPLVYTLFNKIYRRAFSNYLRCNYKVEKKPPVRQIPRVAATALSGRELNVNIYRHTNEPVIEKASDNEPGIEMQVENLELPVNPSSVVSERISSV
The test is described as follows: Binding affinity to human recombinant 5-HT2C receptor by radioligand displacement assay.

Test [13] has as its target 5-hydroxytryptamine receptor 6 (Homo sapiens, UniProt P50406). Briefly: Binding affinity to human recombinant 5-HT6 receptor by radioligand displacement assay.
In test [14] the target is 5-hydroxytryptamine receptor 7 (Homo sapiens, UniProt P34969). Briefly: Binding affinity to human recombinant 5-HT7 receptor by radioligand displacement assay.
The next test addresses D(2) dopamine receptor (Homo sapiens, UniProt P14416). Briefly: Binding affinity to human recombinant dopamine D2 receptor by radioligand displacement assay.
For a further test, the target named is D(3) dopamine receptor (Homo sapiens, UniProt P35462). The test is described as follows: Binding affinity to human recombinant dopamine D3 receptor by radioligand displacement assay.
Sequence of D(3) dopamine receptor (P35462 whole entry): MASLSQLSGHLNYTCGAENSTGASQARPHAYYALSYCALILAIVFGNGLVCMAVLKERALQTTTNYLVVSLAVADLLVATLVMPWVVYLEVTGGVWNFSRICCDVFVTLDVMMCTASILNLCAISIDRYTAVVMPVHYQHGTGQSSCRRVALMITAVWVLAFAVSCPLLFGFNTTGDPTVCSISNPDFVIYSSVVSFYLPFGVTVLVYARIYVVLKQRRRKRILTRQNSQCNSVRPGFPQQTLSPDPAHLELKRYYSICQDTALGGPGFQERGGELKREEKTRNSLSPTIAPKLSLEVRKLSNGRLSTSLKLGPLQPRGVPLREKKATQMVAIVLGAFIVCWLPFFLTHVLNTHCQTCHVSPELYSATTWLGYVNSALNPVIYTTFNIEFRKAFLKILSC
In test [15] the target is Voltage-gated inwardly rectifying potassium channel KCNH2 (Homo sapiens, UniProt Q12809). The test is described as follows: Displacement of [3H]dofetilide from human ERG by SPA.
Sequence of Voltage-gated inwardly rectifying potassium channel KCNH2 (Q12809 whole entry): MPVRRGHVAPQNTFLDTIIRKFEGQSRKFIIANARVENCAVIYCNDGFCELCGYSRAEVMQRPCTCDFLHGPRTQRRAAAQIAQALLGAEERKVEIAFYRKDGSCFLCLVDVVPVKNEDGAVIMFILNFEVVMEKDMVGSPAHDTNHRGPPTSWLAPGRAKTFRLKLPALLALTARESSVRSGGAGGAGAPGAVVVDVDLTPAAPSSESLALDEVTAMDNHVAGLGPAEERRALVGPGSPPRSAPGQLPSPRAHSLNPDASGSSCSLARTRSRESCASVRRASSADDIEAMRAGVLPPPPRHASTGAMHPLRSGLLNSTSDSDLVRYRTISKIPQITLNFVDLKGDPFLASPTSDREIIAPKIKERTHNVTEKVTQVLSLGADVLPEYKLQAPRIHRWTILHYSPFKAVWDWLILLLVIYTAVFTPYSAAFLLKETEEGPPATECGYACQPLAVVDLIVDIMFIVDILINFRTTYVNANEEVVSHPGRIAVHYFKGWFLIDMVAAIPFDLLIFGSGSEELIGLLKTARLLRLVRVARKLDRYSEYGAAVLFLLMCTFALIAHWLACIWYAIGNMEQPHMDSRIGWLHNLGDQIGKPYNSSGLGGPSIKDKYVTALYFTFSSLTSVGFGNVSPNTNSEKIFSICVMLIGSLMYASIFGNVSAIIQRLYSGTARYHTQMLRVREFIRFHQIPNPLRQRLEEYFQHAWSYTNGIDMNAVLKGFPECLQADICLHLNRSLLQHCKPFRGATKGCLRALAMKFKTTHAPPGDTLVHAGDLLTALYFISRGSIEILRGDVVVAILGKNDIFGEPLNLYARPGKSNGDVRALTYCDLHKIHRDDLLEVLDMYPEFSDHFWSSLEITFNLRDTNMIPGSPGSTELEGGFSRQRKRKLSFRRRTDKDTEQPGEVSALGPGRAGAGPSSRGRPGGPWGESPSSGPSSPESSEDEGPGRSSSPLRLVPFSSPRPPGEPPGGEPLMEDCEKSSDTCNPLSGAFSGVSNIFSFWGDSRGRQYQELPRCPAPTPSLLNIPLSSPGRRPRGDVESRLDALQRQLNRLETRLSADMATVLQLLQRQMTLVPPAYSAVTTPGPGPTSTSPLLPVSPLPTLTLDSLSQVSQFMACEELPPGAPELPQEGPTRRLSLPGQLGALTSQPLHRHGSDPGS
Test [16] deals with T3, 5-hydroxytryptamine receptor 1D. Briefly: Inverse agonist activity at human recombinant 5-HT1D receptor expressed in CHO cells by [S35]GTPgammaS binding assay. In kind it is functional, cell-based. Put shortly: as §1

Sequence of 5-hydroxytryptamine receptor 2B (P41595 whole entry): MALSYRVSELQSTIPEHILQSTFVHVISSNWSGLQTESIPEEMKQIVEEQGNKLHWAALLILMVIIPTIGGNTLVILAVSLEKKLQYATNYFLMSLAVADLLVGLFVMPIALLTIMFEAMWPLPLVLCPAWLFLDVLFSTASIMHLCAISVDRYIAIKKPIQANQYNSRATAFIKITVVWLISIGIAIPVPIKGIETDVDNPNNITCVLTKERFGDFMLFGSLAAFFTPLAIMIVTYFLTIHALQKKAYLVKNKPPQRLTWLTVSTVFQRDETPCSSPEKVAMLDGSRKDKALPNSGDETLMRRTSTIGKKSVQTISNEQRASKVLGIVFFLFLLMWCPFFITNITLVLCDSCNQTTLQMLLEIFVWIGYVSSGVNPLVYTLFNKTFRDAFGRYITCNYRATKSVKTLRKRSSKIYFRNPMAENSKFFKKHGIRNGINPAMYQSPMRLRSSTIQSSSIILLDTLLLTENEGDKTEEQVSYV
Sequence of 5-hydroxytryptamine receptor 6 (P50406 whole entry): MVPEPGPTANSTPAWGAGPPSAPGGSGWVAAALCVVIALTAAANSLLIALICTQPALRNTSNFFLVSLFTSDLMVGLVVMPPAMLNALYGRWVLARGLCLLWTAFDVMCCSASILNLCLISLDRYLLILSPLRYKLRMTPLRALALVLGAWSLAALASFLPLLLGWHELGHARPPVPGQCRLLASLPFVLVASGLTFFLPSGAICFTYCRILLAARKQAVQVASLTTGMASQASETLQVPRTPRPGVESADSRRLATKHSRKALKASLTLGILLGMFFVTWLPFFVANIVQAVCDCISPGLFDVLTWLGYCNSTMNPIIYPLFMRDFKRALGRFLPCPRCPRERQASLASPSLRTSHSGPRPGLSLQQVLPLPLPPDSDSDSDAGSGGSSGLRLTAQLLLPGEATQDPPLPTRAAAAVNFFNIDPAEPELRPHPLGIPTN
Sequence of D(2) dopamine receptor (P14416 whole entry): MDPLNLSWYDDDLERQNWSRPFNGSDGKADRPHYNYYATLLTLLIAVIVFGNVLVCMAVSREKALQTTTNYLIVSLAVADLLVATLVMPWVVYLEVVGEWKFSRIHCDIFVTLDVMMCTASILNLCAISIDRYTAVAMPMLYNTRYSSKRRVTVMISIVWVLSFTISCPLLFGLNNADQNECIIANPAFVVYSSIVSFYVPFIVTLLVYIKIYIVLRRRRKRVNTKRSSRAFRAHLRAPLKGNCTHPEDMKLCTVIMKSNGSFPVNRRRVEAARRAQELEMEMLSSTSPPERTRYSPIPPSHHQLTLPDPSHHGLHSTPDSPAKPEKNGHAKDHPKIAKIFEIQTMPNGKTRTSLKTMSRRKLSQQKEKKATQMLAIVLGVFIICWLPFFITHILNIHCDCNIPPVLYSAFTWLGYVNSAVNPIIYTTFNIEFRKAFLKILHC
Sequence of Sodium-dependent serotonin transporter (P31652 whole entry): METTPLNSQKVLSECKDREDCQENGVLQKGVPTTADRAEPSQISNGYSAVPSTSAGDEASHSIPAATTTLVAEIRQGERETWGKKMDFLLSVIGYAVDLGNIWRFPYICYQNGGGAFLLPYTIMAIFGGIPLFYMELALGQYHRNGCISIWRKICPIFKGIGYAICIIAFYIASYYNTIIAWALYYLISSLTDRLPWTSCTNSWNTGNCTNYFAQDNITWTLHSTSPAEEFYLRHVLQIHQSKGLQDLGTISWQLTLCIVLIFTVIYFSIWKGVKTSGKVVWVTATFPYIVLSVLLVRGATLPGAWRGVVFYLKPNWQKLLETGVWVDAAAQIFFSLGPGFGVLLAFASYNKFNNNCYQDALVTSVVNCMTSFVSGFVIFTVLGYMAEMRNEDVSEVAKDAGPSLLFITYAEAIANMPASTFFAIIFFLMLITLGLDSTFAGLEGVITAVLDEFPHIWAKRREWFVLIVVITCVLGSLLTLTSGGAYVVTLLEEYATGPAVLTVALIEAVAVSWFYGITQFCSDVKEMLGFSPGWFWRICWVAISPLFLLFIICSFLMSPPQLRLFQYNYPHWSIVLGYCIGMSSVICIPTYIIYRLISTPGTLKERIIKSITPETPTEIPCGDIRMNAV

Turning to `Cc1ccc2c(N3CCN(CCc4cccc(NC(=O)c5ccc(F)cc5)c4)CC3)cccc2n1`, the inhibitory constant (Ki) was 1.26 nM in test [1], 5.01 nM in test [2], 0.398 nM in [3] and 794 nM in test [4]. For the same compound, in [5], the Intrinsic activity stood at 0. Also, the outcome in test [6] and in test [7] was Active.
Regarding `Cc1ccc2c(N3CCN(CCc4cccc(N5CCNC5=O)c4)CC3)cccc2n1`, the Intrinsic activity in test [8], in test [9] and in test [5] was 0 throughout. In the test on Rattus norvegicus, the inhibition entry is “Dose-dependent effect”.
As for `COC(=O)Nc1cccc(CCN2CCN(c3cccc4nc(C)ccc34)CC2)c1`, the inhibition constant (Ki) in [1] was 0.398 nM; in test [3], 0.251 nM; in test [4] it was 501 nM; in test [10], 200 nM; in test [11] it was 200 nM; in [12], 794 nM. The Ki is more than 1580 nM in test [13], 25.1 nM in test [14], 200 nM on D(2) dopamine receptor and 100 nM at D(3) dopamine receptor. For the same compound, the Intrinsic activity in test [8] and in test [5] was 0 each time. Further, the outcome in test [7] was Active.
Consider `Cc1ccc2c(N3CCN(CCc4cccc(NC(=O)Nc5ccccc5)c4)CC3)cccc2n1`, for which the inhibitory constant (Ki) is 3.98 nM in [1]; 3.16 nM in test [2]; 0.316 nM in test [3]; 2000 nM in test [4]; 316 nM in test [15]; more than 6310 nM in test [10]. The inhibitory constant (Ki) was more than 6310 nM in test [11]; more than 10000 nM in test [12]; 316 nM in test [13]; 79.4 nM in [14]; 79.4 nM on D(2) dopamine receptor; 31.6 nM at D(3) dopamine receptor. In addition, the Intrinsic activity in [8], in test [9] and in test [5] was 0 in each case.
With `Cc1ccc2c(N3CCN(CCc4cccc(N5CCOC5=O)c4)CC3)cccc2n1`, the inhibitory constant (Ki) in test [3] is 0.158 nM; in [4], 501 nM; in [15] it was 2000 nM; in test [10] it was 794 nM; in test [11], 1260 nM; in test [12] it was more than 5010 nM. In addition, the Ki in [13] is 3160 nM; in test [14], 501 nM; at D(2) dopamine receptor it was 794 nM; at D(3) dopamine receptor it was 200 nM. The Intrinsic activity in test [8] and in test [9] was 0 in each case. Also, the result in [16] was Active.
Regarding `Cc1ccc2c(N3CCN(CCc4cccc(NS(C)(=O)=O)c4)CC3)cccc2n1` [listing 1 of 2 here], the Ki in test [1] is 0.794 nM; in [2], 0.794 nM; in test [3], 0.126 nM; in test [4], 3160 nM; in test [15] it was 501 nM; in [10] it was 794 nM. For the same compound, the Ki in test [11] was 398 nM; in [12] it was 3160 nM; in [13], more than 2510 nM; in [14], 100 nM; at D(2) dopamine receptor, 398 nM; at D(3) dopamine receptor it was 200 nM.
For the compound `CC(=O)Nc1cccc(CCN2CCN(c3cccc4nc(C)ccc34)CC2)c1`, the Intrinsic activity in test [8] and in [9] was 0 each time. Moreover, the inhibition entry with Rattus norvegicus is “Dose-dependent effect”. Besides, the result in [16] was Active.
As to `Cc1ccc2c(N3CCN(CCc4cccc(NS(C)(=O)=O)c4)CC3)cccc2n1` [listing 2 of 2 here], the Intrinsic activity in [8] stood at 0; in test [9], 0.1. Besides, the inhibition entry in the test with Rattus norvegicus was “Dose-dependent effect”. In addition, the outcome in test [16] was Active.
Turning to `Cc1ccc2c(N3CCN(CCc4cccc(NC(=O)c5csc(C)n5)c4)CC3)cccc2n1`, the inhibition constant (Ki) is 0.794 nM in [1]; 3.16 nM in test [2]; 0.398 nM in [3]; 501 nM in [4]; 316 nM in test [15]. The outcome in test [16], in [6] and in test [7] was Active.
Consider `CCNC(=O)Nc1cccc(CCN2CCN(c3cccc4nc(C)ccc34)CC2)c1`, for which the Ki in [1] was 2 nM; in test [2], 1.26 nM; in test [3], 0.158 nM; in test [4], 501 nM; in test [15] it was 631 nM; in test [10], 316 nM. In addition, the inhibitory constant (Ki) in test [11] is 398 nM; in test [12] it was 794 nM; in [13], more than 6310 nM; in [14], 39.8 nM; on D(2) dopamine receptor, 316 nM; on D(3) dopamine receptor, 126 nM. Further, in [8], the Intrinsic activity turned out to be 0. In addition, the outcome in test [16] and in test [7] was Active.
As to `Cc1ccc2c(N3CCN(CCc4cccc(NC(=O)c5ccccc5)c4)CC3)cccc2n1`, the Ki is 1 nM in test [1]; 2.51 nM in test [2]; 0.316 nM in test [3]; 2000 nM in [4]; 50.1 nM in test [15]; 79.4 nM in test [10]. In addition, the Ki in test [11] was 126 nM; in test [12], 794 nM; in test [13] it was more than 1000 nM; in [14], 79.4 nM; at D(2) dopamine receptor it was 398 nM; on D(3) dopamine receptor it was 100 nM. Besides, the outcome in test [16], in test [6] and in test [7] was Active.
In the case of `CC(=O)N(C)c1cccc(CCN2CCN(c3cccc4nc(C)ccc34)CC2)c1`, the values for the inhibition constant Ki in test [1], in [2] and in test [3] were 2 nM, 12.6 nM and 0.316 nM, respectively. Besides, the Intrinsic activity in [8] came to 0.1; in test [9], 0.2; in test [5], 0.
Regarding `Cc1ccc2c(OCCN3CCC(Cc4cccc(NS(C)(=O)=O)c4)CC3)cccc2n1`, the Intrinsic activity turned out to be 0.3 in test [9] and 0 in test [5]. The result in [6] was Active.
